{"source": "paper PMC6977399", "about": "(Clinical Pharmacology and Therapeutics, 2019)", "key": {"OATP1B1": {"biological_target": "T1, OATP1B1 (Homo sapiens, UniProt Q9Y6L6)", "T1 sequence (Q9Y6L6 1-691)": "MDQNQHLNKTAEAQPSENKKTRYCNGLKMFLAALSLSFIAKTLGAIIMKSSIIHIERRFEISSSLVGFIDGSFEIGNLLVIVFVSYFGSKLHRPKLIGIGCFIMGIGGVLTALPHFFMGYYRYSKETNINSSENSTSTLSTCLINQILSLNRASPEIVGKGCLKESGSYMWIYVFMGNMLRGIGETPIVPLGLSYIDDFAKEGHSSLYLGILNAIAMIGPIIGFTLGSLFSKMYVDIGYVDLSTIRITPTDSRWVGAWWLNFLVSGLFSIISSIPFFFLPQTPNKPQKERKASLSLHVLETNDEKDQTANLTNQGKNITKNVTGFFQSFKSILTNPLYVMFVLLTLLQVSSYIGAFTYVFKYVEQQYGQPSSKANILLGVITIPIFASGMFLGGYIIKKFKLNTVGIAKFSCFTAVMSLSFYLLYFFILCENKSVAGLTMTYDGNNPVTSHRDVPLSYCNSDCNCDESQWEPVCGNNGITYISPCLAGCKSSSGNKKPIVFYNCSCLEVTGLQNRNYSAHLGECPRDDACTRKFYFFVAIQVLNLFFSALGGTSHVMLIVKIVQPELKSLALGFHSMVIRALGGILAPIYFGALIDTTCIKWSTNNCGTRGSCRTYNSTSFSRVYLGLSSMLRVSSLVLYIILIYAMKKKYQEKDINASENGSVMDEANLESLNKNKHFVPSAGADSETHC", "experiment": "Inhibition of OATP1B1-mediated E217ßG uptake in HEK293 cells", "format": "in vitro ADME"}, "[1]": {"experiment": "Fenebrutinib plasma exposure at 200 mg b.i.d. in the clinical DDI study", "format": "in vivo", "conditions": "human, oral, observed Cmax at steady-state, data not shown"}, "[2]": {"conditions": "phase I single-ascending and multiple-ascending dose studies; cited from earlier work"}, "CYP2C8": {"biological_target": "T2, CYP2C8 (Homo sapiens, UniProt P10632)", "T2 sequence (P10632 1-490)": "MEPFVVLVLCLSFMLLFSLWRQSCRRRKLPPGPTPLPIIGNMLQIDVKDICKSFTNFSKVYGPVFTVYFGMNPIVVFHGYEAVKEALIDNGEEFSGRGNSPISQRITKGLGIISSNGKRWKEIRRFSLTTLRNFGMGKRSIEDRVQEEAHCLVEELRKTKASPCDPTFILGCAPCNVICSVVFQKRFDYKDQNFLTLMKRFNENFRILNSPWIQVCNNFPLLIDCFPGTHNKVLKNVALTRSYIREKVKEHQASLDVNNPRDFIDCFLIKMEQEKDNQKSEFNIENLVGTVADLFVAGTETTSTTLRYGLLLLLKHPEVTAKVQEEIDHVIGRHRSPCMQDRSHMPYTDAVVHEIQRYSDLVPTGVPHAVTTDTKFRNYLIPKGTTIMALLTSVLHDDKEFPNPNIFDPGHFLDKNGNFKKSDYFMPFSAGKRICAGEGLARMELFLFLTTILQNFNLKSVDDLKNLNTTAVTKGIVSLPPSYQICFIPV", "experiment": "CYP inhibition in human liver microsomes", "format": "in vitro ADME", "conditions": "up to 50 μM", "method_in_brief": "(§1)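 Reversible inhibition: test compound pre-incubated 10 min at 37°C with pooled human liver microsomes plus an isoform-selective probe substrate. Reaction started with NADPH (1.3 mM), then quenched with 3% formic acid in acetonitrile containing internal standard. CYP-specific metabolite formation measured by LC-MS/MS. Activity expressed as % control = (peak area ratio with compound / without compound) × 100.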"}, "CYP1A2": {"biological_target": "T3, CYP1A2 (Homo sapiens, UniProt P05177)", "T3 sequence (P05177 1-516)": "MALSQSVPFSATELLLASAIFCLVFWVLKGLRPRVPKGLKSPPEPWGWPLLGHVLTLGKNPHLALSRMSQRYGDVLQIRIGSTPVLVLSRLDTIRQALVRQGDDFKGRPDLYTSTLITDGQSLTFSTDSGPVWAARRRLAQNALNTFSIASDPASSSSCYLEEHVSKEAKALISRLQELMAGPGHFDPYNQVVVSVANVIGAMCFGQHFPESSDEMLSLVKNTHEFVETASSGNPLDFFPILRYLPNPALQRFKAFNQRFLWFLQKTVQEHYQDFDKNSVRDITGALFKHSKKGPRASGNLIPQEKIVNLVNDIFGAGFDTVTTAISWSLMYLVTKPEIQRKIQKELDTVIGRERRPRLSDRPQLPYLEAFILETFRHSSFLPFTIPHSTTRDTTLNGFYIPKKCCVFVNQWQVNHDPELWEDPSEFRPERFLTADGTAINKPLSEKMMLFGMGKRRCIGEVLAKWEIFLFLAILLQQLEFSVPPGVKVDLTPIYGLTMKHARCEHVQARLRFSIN", "experiment": "CYP inhibition in human liver microsomes", "format": "in vitro ADME", "conditions": "up to 50 μM", "method_in_brief": "as §1"}, "CYP3A": {"test_system": "CYP3A", "experiment": "Reversible CYP3A inhibition in human liver microsomes", "format": "in vitro ADME", "conditions": "MDZ and testosterone as probe substrates", "method_in_brief": "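Test compound was pre-incubated for 10 min at 37°C with pooled human liver microsomes containing an isoform-selective substrate. Metabolite formation was expressed as % control activity, calculated as the peak area ratio with compound divided by the peak area ratio without compound, ×100.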"}, "CYP2C19": {"biological_target": "CYP2C19 (Homo sapiens, UniProt P33261)", "sequence (P33261 whole entry)": "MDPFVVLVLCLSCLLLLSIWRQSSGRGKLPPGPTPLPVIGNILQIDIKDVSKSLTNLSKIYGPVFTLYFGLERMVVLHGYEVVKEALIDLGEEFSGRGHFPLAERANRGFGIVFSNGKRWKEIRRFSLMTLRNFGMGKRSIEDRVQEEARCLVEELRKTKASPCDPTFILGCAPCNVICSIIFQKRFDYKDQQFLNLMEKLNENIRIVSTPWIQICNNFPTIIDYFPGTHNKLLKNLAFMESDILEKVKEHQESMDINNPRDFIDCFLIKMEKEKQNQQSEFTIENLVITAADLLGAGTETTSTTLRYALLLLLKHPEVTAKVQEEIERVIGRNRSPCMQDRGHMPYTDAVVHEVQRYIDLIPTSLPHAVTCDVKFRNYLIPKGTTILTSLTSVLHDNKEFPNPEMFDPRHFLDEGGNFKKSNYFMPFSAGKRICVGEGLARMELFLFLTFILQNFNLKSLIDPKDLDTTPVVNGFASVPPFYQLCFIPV", "experiment": "CYP inhibition in human liver microsomes", "format": "in vitro ADME", "conditions": "up to 15 μM", "method_in_brief": "as §1"}}}
{"smiles": "C[C@H]1CN(C2COC2)CCN1c1ccc(Nc2cc(-c3ccnc(N4CCn5c(cc6c5CC(C)(C)C6)C4=O)c3CO)cn(C)c2=O)nc1", "note": "[fenebrutinib]", "values": [{"measurement": "IC50", "setting": "OATP1B1", "value": 19.7, "unit": "µM"}, {"measurement": "inhibition at 30 μM", "setting": "OATP1B1; human, HEK293 cells stably expressing human OATP1B1, pH 7.4, probe E217ßG (1 μM)", "value": 62.8, "unit": "%"}, {"measurement": "Cmax", "setting": "[1]", "value": "~1000", "unit": "nM"}, {"measurement": "terminal half-life (t1/2)", "setting": "[2]", "value": "4−10 hours"}, {"measurement": "reversible or time-dependent inhibition of CYP2C8", "setting": "CYP2C8", "value": "No reversible or time‐dependent inhibition"}, {"measurement": "reversible or time-dependent inhibition of CYP1A2", "setting": "CYP1A2", "value": "No reversible or time‐dependent inhibition"}, {"measurement": "reversible CYP3A inhibition", "setting": "CYP3A", "value": "no reversible CYP3A inhibition"}, {"measurement": "reversible or time-dependent inhibition of CYP2C19", "setting": "CYP2C19", "value": "No reversible or time‐dependent inhibition"}]}
